Screens as filed in PubChem BioAssay.
S1P4 antagonist: antagonists of human S1P4 receptor. 220,000 compounds, 0.26% hits. inhibition, % at 4.98 µM. AID 1510. S1P4-expressing cells, antagonist mode, reporter read-out. O95977; in the data active = inhibition above about 29%
Target sequence (O95977 whole entry, looked up): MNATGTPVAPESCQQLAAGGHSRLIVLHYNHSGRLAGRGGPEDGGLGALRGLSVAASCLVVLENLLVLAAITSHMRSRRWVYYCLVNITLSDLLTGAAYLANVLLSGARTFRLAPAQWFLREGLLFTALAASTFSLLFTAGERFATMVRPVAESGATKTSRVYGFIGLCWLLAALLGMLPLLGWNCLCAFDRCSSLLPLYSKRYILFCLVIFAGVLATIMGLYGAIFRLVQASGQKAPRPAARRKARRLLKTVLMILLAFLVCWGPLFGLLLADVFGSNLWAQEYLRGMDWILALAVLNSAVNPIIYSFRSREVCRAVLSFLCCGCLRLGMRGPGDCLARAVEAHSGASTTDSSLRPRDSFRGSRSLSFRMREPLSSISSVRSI
NPY-Y2 antag: blocks the human neuropeptide Y Y2 receptor; P49146; NPY-Y2 expressing cells, antagonist mode; inhibition, % at 2.7 µM; 140,000 compounds, 0.99% hits; in the data active = inhibition above about 17%
S1P4 agonist: human S1P4 receptor agonism | O95977 | S1P4-expressing cell line, agonist reporter assay | activation, % at 4.98 µM | 220,000 compounds, 0.35% hits | AID 1509; in the data active = activation above about 11%
NPY-Y1 antag: NPY-Y1 (human) receptor antagonism; P25929; HEK293-CNG Y1 cells, membrane potential fluorescence; NPY at EC95, then isoproterenol; inhibition, % at 3.6 µM; 200,000 compounds, 1% hits;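 active = inhibition above the campaign mean inhibition of all tested compounds plus 3 SD, cut at about 20% in these data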
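Material: HEK293 Y1/CNG channel cell line; also added: NPY (25 nM), isoproterenol (1 µM), Ro 20-1724 (25 µM); doses: one concentration, 3.6 µM, in 0.4% DMSO; schedule: compound incubation 1 h at room temperature, readout 45 min post-stimulation; technique: membrane potential fluorescence; measure: fluorescence ratio normalized to % inhibition between controls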
NPY1 pot ag: human NPY-Y1 potentiation or agonism, primary screen; NPY-Y1 expressing cells, potentiator/agonist activation; activation, % at 3.6 µM; 220,000 compounds, 0.37% hits; in the data active = activation above about 33%, passing the limit was not always enough;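 note: cells stimulated with NPY at EC10 then isoproterenol at EC100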
NPY-Y2 PAM-ag: human NPY-Y2 potentiation or agonism, primary screen. P49146. cells expressing NPY-Y2, potentiator/agonist read-out. activation, % at 3.6 µM. 220,000 compounds, 0.45% hits. AID 1359; in the data active = activation above about 27%;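 note: cells stimulated with NPY near EC25 plus isoproterenol at EC100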
Of the large screens only hits and unclear results are named; the others gave an inactive call. In the library only some 2.4% were active in any assay of this set; here they are far more common.

CCOC(=O)C1CCN(C(c2cccc(OC)c2)c2sc3nc(C)nn3c2O)CC1 (configuration not stated)	none
CCC(C)(C(=O)NC1CCCCC1)N(CC1CCCO1)C(=O)Cc1cccs1 (configuration not stated)	NPY-Y1 antag 21 (no result: NPY-Y2 antag)
Cc1ccc(Cl)cc1N1CCN(CC(=O)Nc2ccc(CN3CCCCC3)cc2)CC1	NPY-Y1 antag 36
CCCOc1ccc2ccccc2c1/C=N/n1c(C)nnc1-n1nc(C)cc1C	NPY-Y2 antag 26, NPY-Y1 antag 29
N/C(=N\OC(=O)c1ccc(Cl)cc1)c1ccc(Cl)cc1	none
N#CC1=C(N)Oc2n[nH]c(-c3cccs3)c2C1c1ccsc1 (configuration not stated)	NPY-Y1 antag 28
C=CC[n+]1ccc(/C=C2\C=Cc3cc(C)ccc3N2CC)c2ccccc21	NPY-Y2 PAM-ag 31 (no result: NPY-Y2 antag)
CC1CCN(c2nc(-c3cccnc3)nc3scc(-c4ccccc4)c23)CC1	none
COc1ccccc1-n1c(-c2ccc(NS(C)(=O)=O)cc2)n[nH]c1=S	none
CCC(C)(C(=O)NC1CCCCC1)N(C(=O)Cc1cccs1)c1ccccc1 (configuration not stated)	NPY-Y2 antag 17, NPY-Y1 antag 34
Cc1nc2c3cc(Cl)ccc3n(CCN3CCCCC3)c2s1	NPY-Y2 antag 33, NPY-Y1 antag 25
Cc1ccc(-c2[nH]nc3c2C(c2ccoc2)C(C#N)=C(N)O3)cc1C (configuration not stated)	NPY-Y2 antag 87, NPY-Y1 antag 110
O=[N+]([O-])c1ccccc1OCC(O)CNC1CCCC1 (configuration not stated)	NPY1 pot ag 112, NPY-Y2 PAM-ag 104 (no result: NPY-Y2 antag, NPY-Y1 antag)
C=CCc1cccc2cc(C(=O)NC3=C(C#N)CCC3)c(=O)oc12	none
COc1ccc(C(=O)NC(=S)Nc2ccc(CN3CCOCC3)cc2)cc1OC	none (no result: NPY-Y2 antag, NPY-Y1 antag)
COc1cccc(NC(=O)NC2CCCc3ccccc32)c1 (configuration not stated)	none (no result: NPY-Y2 antag)
CCC(C)OC(=O)C[N+](C)(C)CCOC1CC2CCC1(C)C2(C)C (configuration not stated)	NPY-Y1 antag 21 (no result: NPY-Y2 antag)
COc1ccc(CN(C(=O)Cn2nnc3ccccc32)C(C(=O)NC(C)(C)C)c2ccco2)cc1 (configuration not stated)	none
O=C(Nc1ccc(Cl)c(Cl)c1)Nc1ccc([N+](=O)[O-])cn1	none (no result: NPY-Y2 antag, NPY-Y1 antag)
O=C(Nc1nccs1)c1ccc(S(=O)(=O)NCC2CCCCC2)cc1	NPY1 pot ag 42
CCC(C)(C)NC(=O)C(c1ccccc1F)N(Cc1ccco1)C(=O)Cn1nnc2ccccc21 (configuration not stated)	NPY-Y2 antag 73, NPY-Y1 antag 96
O=C(O)C1CC1c1ccc(Br)cc1 (configuration not stated)	NPY-Y1 antag 31
COCCCN(C(=S)Nc1ccc(C)cc1Cl)C(C)c1ccncc1 (configuration not stated)	none
Cc1ccc2c(c1)C1OCCC1C1N2C(=O)C2C(C(=O)O)C3C=CC21O3 (configuration not stated)	none
CCOC(=O)C1=C(C)N=C2SCCC(=O)N2C1c1ccc(OC)cc1 (configuration not stated)	none (no result: NPY-Y2 antag)
C=CCSC(=C(C#N)C#N)c1cc2c([nH]1)CCCC2	NPY1 pot ag 35, NPY-Y2 PAM-ag 43
O=C(Nc1nnc(SCc2ccc(F)cc2)s1)C1Cc2ccccc2CN1C(=O)c1ccco1 (configuration not stated)	none
Cc1cc(-c2[nH]nc3c2C(c2ccc(Cl)cc2)C(C#N)=C(N)O3)c(C)s1 (configuration not stated)	NPY-Y2 antag 69, NPY-Y1 antag 59
CCc1ccc(C(C(=O)NC(C)(C)CC)N(Cc2ccco2)C(=O)Cn2nnc3ccccc32)cc1 (configuration not stated)	NPY-Y2 antag 51, NPY-Y1 antag 54
Cc1ccc(NC(=O)CCNS(=O)(=O)c2ccccc2)c(C(=O)c2ccccc2)c1	none
C=CCNC(=O)c1cnc2n(c1=O)CCS2	none
Cc1nc(-c2ccc3c(c2)OCCCO3)cs1	none (no result: NPY-Y2 antag, NPY-Y1 antag)
COc1cccc(CN2CCN(S(=O)(=O)c3ccc(Br)cc3)CC2)c1	none
Cc1ccc([N+](=O)[O-])cc1NC(=O)CN(C(=O)c1ccccc1Cl)C1CCCCC1	NPY-Y2 antag 26, NPY-Y1 antag 50
Cc1nc2c3cc(F)ccc3n(Cc3ccc(F)cc3)c2s1	NPY-Y2 antag 18, NPY-Y1 antag 27
COc1ccc(NC(=O)C2=C(C)C(=O)OC23CCC(C)CC3)cc1Cl (configuration not stated)	NPY1 pot ag 48, NPY-Y2 PAM-ag 58
